Laboratory results reported in ChEMBL document CHEMBL1154983, “Arylpiperazine-containing pyrrole 3-carboxamide derivatives targeting serotonin 5-HT(2A), 5-HT(2C), and the serotonin transporter as a potential antidepressant” (Bioorg Med Chem Lett, 2010).
Activity calls are given as the source filed them. No cut-off for these calls is given here.

Tests used:
[1] = target: T1, 5-hydroxytryptamine receptor 2C (Homo sapiens, UniProt P28335); assay: Displacement of [3H]mesulergine from human recombinant 5-HT2C receptor expressed in CHO-K1 cells after 60 mins by rapid filtration assay; format: cell-based
T1 sequence (P28335 whole entry): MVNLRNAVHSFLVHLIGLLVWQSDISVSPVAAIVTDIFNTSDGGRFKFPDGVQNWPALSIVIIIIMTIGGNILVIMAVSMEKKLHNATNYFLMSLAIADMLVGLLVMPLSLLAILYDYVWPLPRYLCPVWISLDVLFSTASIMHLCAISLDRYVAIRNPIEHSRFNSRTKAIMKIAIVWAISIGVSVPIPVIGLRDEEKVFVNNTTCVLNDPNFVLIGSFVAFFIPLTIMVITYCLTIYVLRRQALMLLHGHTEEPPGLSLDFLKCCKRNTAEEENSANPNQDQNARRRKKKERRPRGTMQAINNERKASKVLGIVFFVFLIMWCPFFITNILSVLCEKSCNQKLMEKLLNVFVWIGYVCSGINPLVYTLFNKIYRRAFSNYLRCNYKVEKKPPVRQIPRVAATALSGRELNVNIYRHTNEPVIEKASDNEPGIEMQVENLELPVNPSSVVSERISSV
Procedure, shortened: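 Frozen membranes were from CHO-K1 cells stably expressing human recombinant 5-HT2C, with 1.4 nM [3H]mesulergine. Buffer was 50 mM Tris–HCl pH 7.4, 4 mM CaCl2 and 0.1% ascorbic acid, with methiothepin for nonspecific binding. Incubation ran 60 min at 27 °C, stopped by rapid filtration through 0.5% PEI-presoaked glass-fibre filters.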

[2] = target: 5-hydroxytryptamine receptor 2A (Homo sapiens, UniProt P28223); assay: Displacement of [3H]ketanserin from human recombinant 5-HT2A receptor expressed in CHO-K1 cells after 60 mins; format: cell-based
Chain of 5-hydroxytryptamine receptor 2A (P28223 whole entry): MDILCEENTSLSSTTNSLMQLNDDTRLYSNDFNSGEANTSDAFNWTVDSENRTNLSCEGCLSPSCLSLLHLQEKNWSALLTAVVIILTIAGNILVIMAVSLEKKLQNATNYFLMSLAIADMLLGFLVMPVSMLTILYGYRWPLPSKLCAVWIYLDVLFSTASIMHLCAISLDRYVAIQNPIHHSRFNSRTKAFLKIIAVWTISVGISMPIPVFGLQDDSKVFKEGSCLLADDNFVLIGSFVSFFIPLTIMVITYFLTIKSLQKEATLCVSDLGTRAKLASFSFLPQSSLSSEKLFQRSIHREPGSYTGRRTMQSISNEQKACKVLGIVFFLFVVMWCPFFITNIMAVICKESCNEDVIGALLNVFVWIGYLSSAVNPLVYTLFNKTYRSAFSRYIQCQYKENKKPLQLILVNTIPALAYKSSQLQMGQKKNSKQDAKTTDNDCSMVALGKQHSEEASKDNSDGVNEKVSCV
Procedure, shortened: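 Membranes were from CHO-K1 cells stably expressing 5-HT2A. Radioligand was at 1 nM, with mianserin defining nonspecific binding. Incubation ran 60 min at 27 °C in 50 mM Tris–HCl pH 7.4 with 4 mM CaCl2 and 0.1% ascorbic acid. Harvesting was by filtration through glass-fibre filters presoaked in 0.5% PEI.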

[3] = target: Sodium-dependent serotonin transporter (Homo sapiens, UniProt P31645); assay: Displacement of [3H]imipramine from human SERT expressed in HEK293 cells after 30 mins by rapid filtration assay; format: cell-based
Chain of Sodium-dependent serotonin transporter (P31645 whole entry): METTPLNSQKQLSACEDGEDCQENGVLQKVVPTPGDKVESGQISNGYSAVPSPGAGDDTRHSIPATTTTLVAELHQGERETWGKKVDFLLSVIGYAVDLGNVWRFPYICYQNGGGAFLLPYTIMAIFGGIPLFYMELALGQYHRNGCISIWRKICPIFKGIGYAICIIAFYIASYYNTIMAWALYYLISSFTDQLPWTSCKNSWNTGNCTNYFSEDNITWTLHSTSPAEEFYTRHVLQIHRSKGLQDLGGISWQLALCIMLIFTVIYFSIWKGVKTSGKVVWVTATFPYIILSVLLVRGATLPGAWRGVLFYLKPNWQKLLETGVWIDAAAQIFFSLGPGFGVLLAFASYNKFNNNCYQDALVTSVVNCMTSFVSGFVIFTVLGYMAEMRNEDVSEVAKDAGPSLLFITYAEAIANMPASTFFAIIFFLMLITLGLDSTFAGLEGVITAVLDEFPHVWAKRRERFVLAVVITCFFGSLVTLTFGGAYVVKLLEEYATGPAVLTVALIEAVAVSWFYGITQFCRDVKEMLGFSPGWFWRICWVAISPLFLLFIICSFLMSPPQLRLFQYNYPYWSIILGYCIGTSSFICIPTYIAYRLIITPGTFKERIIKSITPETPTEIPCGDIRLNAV
Procedure, shortened: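 Frozen membranes were from HEK293 cells expressing human SERT, with 4 nM [3H]imipramine in 50 mM Tris–HCl pH 7.4, 120 mM NaCl and 5 mM KCl. Unlabelled imipramine defined nonspecific binding. Incubation ran 30 min at 27 °C, terminated by rapid filtration through 0.5% PEI-presoaked glass-fibre filters.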

[4] = target: 5-hydroxytryptamine receptor 7 (Homo sapiens, UniProt P34969); assay: Inhibition of 5HT7 receptor
Chain of 5-hydroxytryptamine receptor 7 (P34969 whole entry): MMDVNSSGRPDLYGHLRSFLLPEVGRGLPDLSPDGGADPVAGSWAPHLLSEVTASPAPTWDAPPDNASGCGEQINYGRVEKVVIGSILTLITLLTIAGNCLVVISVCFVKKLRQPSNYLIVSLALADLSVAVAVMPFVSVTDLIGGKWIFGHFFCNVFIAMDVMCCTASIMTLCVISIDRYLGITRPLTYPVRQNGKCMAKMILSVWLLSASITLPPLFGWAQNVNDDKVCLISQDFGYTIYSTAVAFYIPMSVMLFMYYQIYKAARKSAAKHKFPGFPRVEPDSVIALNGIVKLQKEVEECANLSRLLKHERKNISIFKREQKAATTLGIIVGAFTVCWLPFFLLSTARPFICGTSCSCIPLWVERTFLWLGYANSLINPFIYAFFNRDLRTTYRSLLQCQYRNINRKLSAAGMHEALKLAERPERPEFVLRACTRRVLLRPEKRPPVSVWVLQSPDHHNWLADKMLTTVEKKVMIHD

Mus musculus [5] = assay: Antidepressant activity in mouse assessed as decrease in duration of immobility at 100 mg/kg, po during final 5 mins of the 6 mins session by forced swimming test; format: functional
Procedure, shortened: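 Mice swam 10 min in a 25-cm glass cylinder (10 cm diameter) holding 15 cm of water at 23 1 °C. Twenty-four hours later, drug was given po 60 min before retesting. Immobility (floating upright with only small movements keeping head above water) was totalled over the last 5 min of the 6-min test.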

Rattus norvegicus [6] = assay: Oral bioavailability in rat at 5 mg/kg; format: ADME, organism-based; settings: in vivo
Procedure, shortened: (§1)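 Rats dosed once with the HCl salt, either i.v. at 1 mg/kg (n = 2 or 3) or orally at 5 mg/kg (n = 3). Plasma and brain levels were followed to derive Cmax, Clast, Tmax, t1/2, AUC, dose-normalised AUC, oral bioavailability (F) and the brain/plasma ratio.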

[7] = Half life in rat brain; format: ADME, tissue-based; procedure, shortened: as §1
Rattus norvegicus [8] = assay: Clast in rat at 5 mg/kg, po; format: ADME, organism-based; parameters: dose 5 mg/kg, route oral; settings: in vivo; procedure, shortened: as §1
[9] = Tmax in rat at 5 mg/kg, po; format: ADME, organism-based; parameters: dose 5 mg/kg, route oral; settings: in vivo; procedure, shortened: as §1
[10] = Cmax in rat brain; format: ADME, organism-based; procedure, shortened: as §1
[11] = Cmax in rat plasma; format: ADME, organism-based; procedure, shortened: as §1
[12] = Half life in rat plasma; format: ADME, cell-free; procedure, shortened: as §1
[13] = Tmax in rat plasma; format: ADME, cell-free; procedure, shortened: as §1
Rattus norvegicus [14] = assay: Dose normalized AUCirlf in rat at 5 mg/kg, po; format: ADME, organism-based; parameters: dose 5 mg/kg, route oral; settings: in vivo; procedure, shortened: as §1
Rattus norvegicus [15] = assay: Clast in rat at 1 mg/kg, iv; format: ADME, organism-based; parameters: dose 1 mg/kg, route intravenous; settings: in vivo; procedure, shortened: as §1
Brain = assay: Clast in rat brain; format: ADME, tissue-based; settings: in vivo; procedure, shortened: as §1
[16] = Elimination half life in rat at 5 mg/kg, po; format: ADME, organism-based; parameters: dose 5 mg/kg, route oral; settings: in vivo, read-out: beta t1/2 (converted); procedure, shortened: as §1
[17] = AUC in rat plasma; format: ADME, cell-free; procedure, shortened: as §1
[18] = Ratio of drug level in brain to plasma in rat; format: ADME, cell-free; procedure, shortened: as §1
[19] = Cmax in rat at 1 mg/kg, iv; format: ADME, organism-based; parameters: dose 1 mg/kg, route intravenous; settings: in vivo; procedure, shortened: as §1
[20] = Cmax in rat at 5 mg/kg, po; format: ADME, organism-based; parameters: dose 5 mg/kg, route oral; settings: in vivo; procedure, shortened: as §1
Rattus norvegicus [21] = assay: AUC (0 to infinity) in rat at 1 mg/kg, iv; format: ADME, organism-based, Plasma; parameters: time infinity, dose 1 mg/kg, route intravenous; settings: in vivo; procedure, shortened: as §1
[22] = Tmax in rat brain; format: ADME, tissue-based; procedure, shortened: as §1
Plasma = assay: Clast in rat plasma; format: ADME, cell-free; procedure, shortened: as §1
[23] = Half life in rat at 1 mg/kg, iv; format: ADME, organism-based; parameters: dose 1 mg/kg, route intravenous; settings: in vivo; procedure, shortened: as §1
[24] = AUC in rat brain; format: ADME, tissue-based; procedure, shortened: as §1
Rattus norvegicus [25] = assay: Dose normalized AUC (0 to infinity) in rat at 1 mg/kg, iv; format: ADME, organism-based; parameters: dose 1 mg/kg, route intravenous; settings: in vivo; procedure, shortened: as §1
Mus musculus [26] = assay: Antidepressant activity in mouse assessed as decrease in duration of immobility at 50 mg/kg, po during final 5 mins of the 6 mins session by forced swimming test; format: functional, organism-based; parameters: dose 50 mg/kg
Procedure, shortened: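 Mice swim for 10 min in a 25-cm glass cylinder (10 cm diameter) holding 15 cm of water at 23 ± 1 °C. They are retested 24 h later for 6 min. Compound is suspended in 3% Tween 80 and given orally 60 min before the test. Total immobility time (floating upright, only small head-keeping movements) is scored over the last 5 min. Means ± S.E.M.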

SMILES: CCCn1c(-c2ccccc2)cc(C(=O)NCCCN2CCN(c3cccc(C)c3C)CC2)c1C
- IC50 [1]: 0.225 µM
- IC50 [2]: 0.129 µM
- IC50 [3]: 0.076 µM

SMILES: Cc1c(C(=O)NCCCN2CCN(c3cccc(Cl)c3Cl)CC2)cc(-c2ccccc2)n1-c1ccc(F)cc1
- IC50 [4]: 0.524 µM

SMILES: Cc1c(C(=O)NCCCN2CCN(c3cccc(Cl)c3)CC2)cc(-c2ccccc2)n1C
- Activity (Mus musculus [5]): inactive

SMILES: Cc1c(C(=O)NCCCN2CCN(c3cccc(Cl)c3)CC2)cc(-c2ccccc2)n1Cc1ccccc1
- IC50 [1]: 1.44 µM
- IC50 [2]: 0.179 µM
- IC50 [3]: 0.235 µM

SMILES: Cc1[nH]c(-c2ccccc2)cc1C(=O)NCCCN1CCN(c2cccc(Cl)c2Cl)CC1.Cl
- F (Rattus norvegicus [6]): 61.03%
- half-life [7]: 3.42 h
- Clast (Rattus norvegicus [8]): 1 ng/mL
- Tmax [9]: 1.17 h
- Cmax [10]: 90 ng/mL
- Cmax [11]: 190 ng/mL
- half-life [12]: 1.97 h
- Tmax [13]: 2 h
- AUC/dose (Rattus norvegicus [14]): 12.783 µg·min/mL
- Clast (Rattus norvegicus [15]): 4 ng/mL
- Clast (Brain): 60 ng/mL
- half-life [16]: 2.52 h
- AUC [17]: 538 ng·h/mL
- Kp [18]: 46
- Cmax [19]: 690 ng/mL
- Cmax [20]: 245 ng/mL
- AUC (Rattus norvegicus [21]): 20.945 µg·min/mL
- Tmax [22]: 2 h
- Clast (Plasma): 100 ng/mL
- half-life [23]: 1.76 h
- AUC [24]: 247 ng·h/mL
- AUC/dose (Rattus norvegicus [25]): 20.945 µg·min/mL

SMILES: Cc1c(C(=O)NCCCN2CCN(c3cccc(Cl)c3)CC2)cc(-c2ccccc2)n1N1CCCCC1
- IC50 [1]: 0.448 µM
- IC50 [2]: 0.441 µM
- IC50 [3]: 0.11 µM

SMILES: CCn1c(-c2ccccc2)cc(C(=O)NCCCN2CCN(c3cccc(C)c3C)CC2)c1C
- Activity (Mus musculus [26]): Active

SMILES: CCn1c(-c2ccccc2)cc(C(=O)NCCCN2CCN(c3cccc(Cl)c3)CC2)c1C
- Activity (Mus musculus [5]): inactive

SMILES: Cc1c(C(=O)NCCN2CCN(c3cccc(Cl)c3Cl)CC2)cc(-c2ccccc2)n1C
- IC50 [1]: 0.156 µM
- IC50 [2]: 0.175 µM
- IC50 [3]: 0.057 µM
